Key:
[1] = Observed permeability in MDCK2 cells assessed as apical to basolateral transport at 200 uM after 0.5 to 1 hrs by HPLC method; format: ADME, cell-based, Canis lupus familiaris; details: dog, mdck-ii
Method in brief: (§1)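 Mock (empty pcDNA3.1) or rat Abcg2/human ABCG2-transfected MDCKII, G418-selected, seeded on 3.0-μm Transwell filters at 1.0×10^6 cells/well, grown 4 days to TEER >200 Ω·cm². Single isomer loaded apical or basolateral in serum-free Opti-MEM I with 0.2 μCi/ml [3H]mannitol, 37°C 5% CO2. Receiver sampled at 0.5 and 1 h. Quantified by HPLC-UV 290 nm. Permeability = initial rate/(area × donor concentration). Efflux ratio = B→A rate / A→B rate. n = 3, mean ± S.D.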

[2] = Observed permeability in MDCK2 cells assessed as basolateral to apical transport at 10 uM after 0.5 to 1 hrs by HPLC method; format: ADME, cell-based, Canis lupus familiaris; details: dog, mdck-ii; method in brief: as §1
[3] = target: T1, Broad substrate specificity ATP-binding cassette transporter ABCG2 (Rattus norvegicus, UniProt Q80W57); test: Observed permeability in MDCK2 cells expressing rat ABCG2 assessed as ABCG2-mediated basolateral to apical transport at 200 uM after 0.5 to 1 hrs by HPLC method; format: ADME, cell-based; details: mdck-ii; method in brief: as §1
T1 sequence (Q80W57 whole entry): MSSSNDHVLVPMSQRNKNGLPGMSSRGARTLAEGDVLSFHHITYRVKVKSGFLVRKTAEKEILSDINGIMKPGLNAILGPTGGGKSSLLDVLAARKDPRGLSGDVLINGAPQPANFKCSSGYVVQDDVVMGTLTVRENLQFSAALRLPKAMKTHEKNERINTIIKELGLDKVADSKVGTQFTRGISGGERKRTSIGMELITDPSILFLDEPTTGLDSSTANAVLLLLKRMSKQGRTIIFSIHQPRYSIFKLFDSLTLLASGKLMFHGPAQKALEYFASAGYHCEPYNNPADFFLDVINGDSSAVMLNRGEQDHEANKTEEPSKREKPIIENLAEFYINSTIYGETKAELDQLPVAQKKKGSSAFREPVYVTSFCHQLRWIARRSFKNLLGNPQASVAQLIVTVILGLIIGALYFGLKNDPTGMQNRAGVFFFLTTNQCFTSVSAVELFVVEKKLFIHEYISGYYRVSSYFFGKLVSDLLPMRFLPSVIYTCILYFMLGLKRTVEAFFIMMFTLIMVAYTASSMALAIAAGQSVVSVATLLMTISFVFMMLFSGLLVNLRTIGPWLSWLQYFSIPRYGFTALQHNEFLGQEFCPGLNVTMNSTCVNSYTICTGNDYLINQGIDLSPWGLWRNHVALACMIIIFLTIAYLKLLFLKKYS

Compound | Papp [1] | Papp [2] | Papp [3]
COc1ccnc(C[S@@+]([O-])c2nc3cc(OC(F)F)ccc3[nH]2)c1OC | 142 uL/hr/cm2 | 121 uL/hr/cm2 | 162 uL/hr/cm2
COc1ccnc(C[S@+]([O-])c2nc3cc(OC(F)F)ccc3[nH]2)c1OC | 130 uL/hr/cm2 | 130 uL/hr/cm2 | 136 uL/hr/cm2

Reference: ChEMBL document CHEMBL3525931, “Stereoselective interaction of pantoprazole with ABCG2. II. In vitro flux analysis” (Drug Metab Dispos, 2012)
